A short description of data set [1]: AUC (0 to 72 hrs) in Lewis rat at 1 mg/kg, po. In kind it is ADME, organism-based. Details: time < 72 hr, dose 1 mg/kg, route oral. The conditions noted are these: plasma. An outline of the steps: (§1)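 Male Lewis rats given a single oral dose (0.1 or 1 mg/kg) suspended in 1% methyl cellulose; plasma taken from the blood samples of the lymphocyte-count study, 5 rats per time point up to 72 h. Drug quantified by LC–MS/MS after solid-phase extraction on a C18 column. Noncompartmental parameters calculated from mean concentrations.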

Data set [2] relates to Mus musculus. Put plainly: Antimultiple sclerosis activity in C57BL/6J mouse assessed as reduction of experimental autoimmune encephalomyelitis score at 0.3 mg/kg, po qd for 23 days. Type of data set: functional, organism-based. Details: dose 0.3 mg/kg.
The test system of a further data set is Rhesus monkey. Put plainly: Drug metabolism in po dosed monkey plasma assessed as 4-PBA level. The settings on record: in vivo. Type of data set: ADME, organism-based, Macaca mulatta.
In data set [3] the target is Sphingosine 1-phosphate receptor 3 (Homo sapiens, UniProt Q99500). In words: Agonist activity at human S1P3 receptor expressed in CHO-K1 cells assessed as induction of GTPgammaS binding. In kind it is functional, cell-based. The method in brief: (§2)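 Membranes from CHO cells expressing rat or human S1P1 or S1P3, homogenized in 5 mM Tris–HCl pH 7.4, 0.25 M sucrose, 1 mM EDTA, 1 mM EGTA and spun at 100,000 × g for 60 min at 4 °C. Serial compound dilutions added to 1–10 µg protein/well, and [35S]GTPγS binding measured. EC50 is the midpoint between vehicle binding ratio and maximal response. Selectivity is the S1P3/S1P1 EC50 ratio.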

Data set [4] can be described thus: Metabolic stability in liver microsomes assessed as degradation of 1,2,4-oxadiazole ring. Type of data set: ADME, Microsome.
A short description of data set [5]: Cmax in Lewis rat at 0.1 mg/kg, po. In kind it is ADME, organism-based. More on the design: dose 0.1 mg/kg, route oral. The settings on record: in vivo. An outline of the steps:
as §1

In data set [6] the target is T1, Sphingosine 1-phosphate receptor 4 (Homo sapiens, UniProt O95977).
T1 sequence (O95977 whole entry): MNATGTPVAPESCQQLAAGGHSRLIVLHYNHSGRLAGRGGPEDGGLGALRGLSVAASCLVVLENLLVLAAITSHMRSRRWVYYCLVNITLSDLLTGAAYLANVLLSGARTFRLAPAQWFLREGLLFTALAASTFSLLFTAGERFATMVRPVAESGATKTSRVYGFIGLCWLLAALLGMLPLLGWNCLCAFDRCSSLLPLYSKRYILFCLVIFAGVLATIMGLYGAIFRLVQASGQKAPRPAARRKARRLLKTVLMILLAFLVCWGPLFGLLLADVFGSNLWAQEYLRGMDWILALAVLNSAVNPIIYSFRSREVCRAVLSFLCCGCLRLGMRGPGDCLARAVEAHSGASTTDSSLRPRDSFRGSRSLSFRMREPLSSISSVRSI
Put plainly: Agonist activity at human S1P4 receptor. In kind it is functional.

Data set [7] concerns Rattus norvegicus. In words: Immunomodulatory activity in Lewis rat assessed as decrease in peripheral blood lymphocyte numbers at 0.1 mg/kg, po after 8 hrs relative to control. Type of data set: functional. More on the design: scale not given: the % may be the effect or the level left. The method in brief: (§3)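 Male Lewis rats, 5 weeks old, 5 per group. Single oral dose (0.1 or 1 mg/kg) suspended in 1% w/v methyl cellulose #400 at 5 ml/kg; vehicle controls. Postcaval vein blood taken under ether anesthesia at 0.5–48 h into EDTA tubes. Absolute lymphocytes counted on a full blood count analyzer, expressed relative to vehicle control, mean ± SE.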

The nature of data set [8]: Terminal half life in Lewis rat at 0.1 mg/kg, po. Type of data set: ADME, organism-based. More on the design: dose 0.1 mg/kg, route oral. The settings on record: in vivo, read-out: beta t1/2 (converted). An outline of the steps: as §1
Data set [9] can be described thus: Agonist activity at rat S1P3 receptor expressed in CHO-K1 cells assessed as induction of GTPgammaS binding. Type of data set: cell-based. The method in brief:
as §2

The nature of data set [10]: AUC (0 to 72 hrs) in C57BL/6J mouse at 1 mg/kg, po. More on the design: time < 72 hr, dose 1 mg/kg, route oral. Type of data set: ADME, organism-based. The conditions noted are these: plasma. An outline of the steps: (§4)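 Male C57BL/6J mice given 1 mg/kg orally at 5 ml/kg as a solution in dimethyl acetamide/25% Purebright/water (1/8/1). Plasma assayed by LC–MS/MS after solid-phase extraction, 5 animals per time point. Noncompartmental analysis performed on mean concentrations.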

The target of data set [11] is Sphingosine 1-phosphate receptor 1 (Rattus norvegicus, UniProt P48303). Put plainly: Agonist activity at rat S1P1 receptor expressed in CHO-K1 cells assessed as induction of GTPgammaS binding. In kind it is functional, cell-based. The method in brief: as §2
A short description of data set [12]: Cmax in C57BL/6J mouse at 1 mg/kg, po. More on the design: dose 1 mg/kg, route oral. The conditions noted are these: in vivo. In kind it is ADME, organism-based. An outline of the steps:
as §4

A short description of data set [13]: Tmax in Lewis rat at 0.1 mg/kg, po. Type of data set: ADME, organism-based. Details: dose 0.1 mg/kg, route oral. The settings on record: in vivo. The method in brief: as §1
Data set [14] is described as follows: Tmax in Lewis rat at 1 mg/kg, po. Details: dose 1 mg/kg, route oral. Type of data set: ADME, organism-based. The settings on record: in vivo. An outline of the steps: as §1
The species named for another data set is Homo sapiens. Put plainly: Selectivity ratio of EC50 for human S1P3 receptor to EC50 for human S1P1 receptor. An outline of the steps:
as §2

Data set [15] in a line: Metabolic stability in liver microsomes assessed as 4-PBA level. Type of data set: ADME, Microsome.
Data set [16] can be described thus: Terminal half life in Lewis rat at 1 mg/kg, po. Type of data set: ADME, organism-based. Details: dose 1 mg/kg, route oral. The conditions noted are these: in vivo, read-out: beta t1/2 (converted). The method in brief:
as §1

In data set [17] the test system is Rattus norvegicus. Put plainly: Antiarthritic activity in po dosed Lewis rat assessed as reduction of adjuvant-induced right hind foot volume administered as qd for 18 days. In kind it is functional. The conditions noted are these: 432 h, read-out: ID50 (the source's name). The method in brief: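 Lewis rats injected intradermally with adjuvant (0.05 ml) in the right hind footpad. Oral dosing at 0.1, 0.3, 1 or 3 mg/kg in 1% methyl cellulose, 5 ml/kg, once daily from Day 0 for 18 days; uninjected normal group. Right foot volume measured by plethysmometer on Days 0–18. % inhibition computed against control and normal, and ID50 taken by least-squares regression of % inhibition against log dose at Day 18.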

Data set [18] is described as follows: AUC (0 to 72 hrs) in Lewis rat at 0.1 mg/kg, po. In kind it is ADME, organism-based. More on the design: time < 72 hr, dose 0.1 mg/kg, route oral. The conditions noted are these: plasma. An outline of the steps: as §1
Data set [19] concerns the target Sphingosine 1-phosphate receptor 5 (Homo sapiens, UniProt Q9H228). Put plainly: Agonist activity at human S1P5 receptor. In kind it is functional.
Data set [20] is described as follows: Terminal half life in C57BL/6J mouse at 1 mg/kg, po. In kind it is ADME, organism-based. Details: dose 1 mg/kg, route oral. The settings on record: in vivo, read-out: beta t1/2 (converted). The method in brief: as §4
The test system of data set [21] is Rattus norvegicus. Put plainly: Immunomodulatory activity in Lewis rat assessed as decrease in peripheral blood lymphocyte numbers at 1 mg/kg, po after 8 hrs relative to control. In kind it is functional. Details: scale not given: the % may be the effect or the level left. The method in brief: as §3
Data set [22] can be described thus: Tmax in C57BL/6J mouse at 1 mg/kg, po. In kind it is ADME, organism-based. Details: dose 1 mg/kg, route oral. The settings on record: in vivo. An outline of the steps:
as §4

The subject of data set [23] is Rattus norvegicus. In words: Drug metabolism in po dosed rat plasma assessed as 4-PBA level. Type of data set: ADME, organism-based. The settings on record: in vivo.
The test system of data set [24] is Rattus norvegicus. Put plainly: Immunomodulatory activity in Lewis rat assessed as decrease in peripheral blood lymphocyte numbers at 0.1 to 1 mg/kg, po after 24 to 48 hrs. Type of data set: functional, organism-based. The method in brief: as §3
Data set [25] deals with Mus musculus. In words: Antimultiple sclerosis activity in C57BL/6J mouse assessed as reduction of experimental autoimmune encephalomyelitis score at 1 mg/kg, po qd for 23 days. In kind it is functional, organism-based. More on the design: dose 1 mg/kg.
A short description of data set [26]: Cmax in Lewis rat at 1 mg/kg, po. Type of data set: ADME, organism-based. More on the design: dose 1 mg/kg, route oral. The conditions noted are these: in vivo. An outline of the steps: as §1
For data set [27], the species on record is Rattus norvegicus. In words: Selectivity ratio of EC50 for rat S1P3 receptor to EC50 for rat S1P1 receptor. The method in brief:
as §2

SMILES strings stand for the structures. The source made the active and inactive calls. The rule behind the calls is not given here.

Sphingosine 1-phosphate receptor 5, sequence (Q9H228 whole entry): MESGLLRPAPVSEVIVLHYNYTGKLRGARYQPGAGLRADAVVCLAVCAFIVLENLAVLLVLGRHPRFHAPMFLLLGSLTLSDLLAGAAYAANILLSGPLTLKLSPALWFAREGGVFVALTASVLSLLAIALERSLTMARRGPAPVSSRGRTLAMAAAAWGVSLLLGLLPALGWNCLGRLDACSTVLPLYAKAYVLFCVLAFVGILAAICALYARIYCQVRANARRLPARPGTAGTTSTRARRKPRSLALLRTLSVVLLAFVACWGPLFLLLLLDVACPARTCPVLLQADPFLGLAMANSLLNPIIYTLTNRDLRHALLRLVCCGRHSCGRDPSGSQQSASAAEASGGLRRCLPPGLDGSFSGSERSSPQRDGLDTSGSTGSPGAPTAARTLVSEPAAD
Sphingosine 1-phosphate receptor 1, sequence (P48303 whole entry): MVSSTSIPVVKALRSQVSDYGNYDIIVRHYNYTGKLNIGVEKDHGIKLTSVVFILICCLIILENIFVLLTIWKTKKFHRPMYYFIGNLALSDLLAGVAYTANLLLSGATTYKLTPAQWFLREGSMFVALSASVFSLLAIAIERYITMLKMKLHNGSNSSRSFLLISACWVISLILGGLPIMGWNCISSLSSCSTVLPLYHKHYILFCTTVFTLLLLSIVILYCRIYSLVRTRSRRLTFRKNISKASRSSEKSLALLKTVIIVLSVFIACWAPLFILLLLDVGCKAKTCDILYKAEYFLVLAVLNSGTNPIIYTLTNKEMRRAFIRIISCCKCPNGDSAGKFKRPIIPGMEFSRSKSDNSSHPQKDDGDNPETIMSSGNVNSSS
Sphingosine 1-phosphate receptor 3, sequence (Q99500 whole entry): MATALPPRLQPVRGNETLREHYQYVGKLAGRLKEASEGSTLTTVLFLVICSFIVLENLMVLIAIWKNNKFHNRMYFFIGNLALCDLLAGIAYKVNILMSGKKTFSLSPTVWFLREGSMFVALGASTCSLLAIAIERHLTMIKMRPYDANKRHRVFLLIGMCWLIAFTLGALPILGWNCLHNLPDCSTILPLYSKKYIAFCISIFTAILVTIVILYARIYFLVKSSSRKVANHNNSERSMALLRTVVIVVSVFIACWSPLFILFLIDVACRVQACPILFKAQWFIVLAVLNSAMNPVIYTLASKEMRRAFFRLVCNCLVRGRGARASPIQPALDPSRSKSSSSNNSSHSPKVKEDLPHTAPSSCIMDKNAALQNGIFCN

On to `CCc1cc(CN2CC(C(=O)O)C2)sc1-c1noc(-c2ccc(Oc3ccccc3)cc2)n1`, for which the AUC(0-t) at 72 h in data set [1] was 2670 ng·h/mL; in [10], 1540 ng·h/mL; in data set [18], 268 ng·h/mL. Further, the outcome with Mus musculus [2] and in the data set with Mus musculus [25] was Active. The Drug metabolism result in the data set on Rhesus monkey and in the data set on Rattus norvegicus [23] was “Active” in each case. Further, the EC50 in [3] was greater than 20000 nM; in data set [6] it was 58 nM; in data set [9] it was 7400 nM; in data set [11], 1.5 nM; in [19], 17 nM. Besides, the Stability result in [4] and in data set [15] was “Stable” in each case. For the same compound, the figures for the Cmax in data set [5], in data set [12] and in data set [26] were 17.4 ng/mL, 135 ng/mL and 186 ng/mL, respectively. Further, the Activity was 27% in the data set on Rattus norvegicus [7] and 11% in the data set with Rattus norvegicus [21]. Besides, the half-life in data set [8] was 12.4 h; in [16], 8.73 h; in [20], 13.9 h. The values for the Tmax in [13], in data set [14] and in [22] were 4 h, 4 h and 2 h, respectively. The Ratio EC50 in the data set listed under Homo sapiens is greater than 5000. The ED50 in the data set with Rattus norvegicus [17] amounted to 0.44 mg/kg. In the data set on Rattus norvegicus [24], the result was inactive.

`CCCCCCCCc1ccc(CC[C@](N)(CO)COP(=O)(O)O)cc1` [FTY720-P]: in [9], the EC50 stood at 1.3 nM.

As to `Cc1ccc(CCCC(=O)c2ccc(CC[C@@](C)(N)COP(=O)(O)O)n2C)cc1`, the EC50 in [9] was 200 nM. In addition, the Ratio EC50 in the data set filed under Homo sapiens worked out at 320; in the data set listed under Rattus norvegicus [27] it was 100.

Values taken from ChEMBL document CHEMBL1955716, “Synthesis and evaluation of CS-2100, a potent, orally active and S1P(3)- sparing S1P(1) agonist” (Eur J Med Chem, 2012).
